# From ChEMBL document CHEMBL1138555, “N-acylated and N,N'-diacylated imidazolidine-2-thione derivatives and N,N'-diacylated tetrahydropyrimidine-2(1H)-thione analogues: synthesis and antiproliferative activity” (Eur J Med Chem, 2009)
# What was measured:
# PC-3 = experiment: Growth inhibition of human PC3 cells after 48 hrs by sulforhodamine B assay; type: functional; details: PC-3, 48 h
# Outline: (§1)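 NCI screen panel. Five 10-fold concentrations from 10^-4 to 10^-8 M. Exposure for the last 48 h of a 72 h incubation. Growth estimated by sulforhodamine B protein assay. GI50 is the concentration giving 50% growth inhibition. Where that level was not reached or was exceeded, the value is given as above or below the highest or lowest concentration tested.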
# MT4 = experiment: Antiproliferative activity against human MT4 cells assessed as reduction of growth by MTT assay; type: functional, cell-based
# Outline: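 MT-4 lymphoblastoid T cells (ATCC) in RPMI 1640 with 10% FCS, penicillin/streptomycin, checked for mycoplasma. 1 × 10⁴ mock-infected cells per well with serial dilutions from a 100 mM DMSO stock. Incubated 4 days at 37 °C, viable cells counted by MTT. IC50 versus untreated controls by linear regression. Mean of three separate experiments.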
# UACC-62 = experiment: Growth inhibition of human UACC62 cells after 48 hrs by sulforhodamine B assay; type: functional; details: UACC-62, 48 h
# Outline: (§2)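 NCI in vitro panel screen. Compounds tested at five 10-fold dilutions, 10^-4 to 10^-8 M. Cells in 96-well plates were exposed for the last 48 h of a 72 h incubation. Viability/growth was read by sulforhodamine B protein assay. GI50 is the concentration giving 50% growth inhibition. Values beyond the tested range are reported as greater or less than the maximum or minimum concentration.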
# [1] = Growth inhibition of human Hs 578T cells after 48 hrs by sulforhodamine B assay; type: functional; outline: as §1
# ACHN = experiment: Growth inhibition of human ACHN cells after 48 hrs by sulforhodamine B assay; type: functional; outline: as §1
# OVCAR-3 = experiment: Growth inhibition of human OVCAR-3 cells after 48 hrs by sulforhodamine B assay; type: functional; details: OVCAR-3, 48 h; outline: as §1
# OVCAR-4 = experiment: Growth inhibition of human OVCAR4 cells after 48 hrs by sulforhodamine B assay; type: functional; details: OVCAR-4, 48 h; outline: as §1
# CAKI-1 = experiment: Growth inhibition of human Caki1 cells after 48 hrs by sulforhodamine B assay; type: functional; details: CAKI-1, 48 h; outline: as §1
# IGROV-1 = experiment: Growth inhibition of human IGROV1 cells after 48 hrs by sulforhodamine B assay; type: functional; details: IGROV-1, 48 h; outline: as §1
# T47D = experiment: Growth inhibition of human T47D cells after 48 hrs by sulforhodamine B assay; type: functional; outline: as §2
# MOLT-4 = experiment: Growth inhibition of human MOLT4 cells after 48 hrs by sulforhodamine B assay; type: functional; details: MOLT-4, 48 h; outline: as §1
# SN12C = experiment: Growth inhibition of human SN12C cells after 48 hrs by sulforhodamine B assay; type: functional; outline: as §2
# HCT-15 = experiment: Growth inhibition of human HCT15 cells after 48 hrs by sulforhodamine B assay; type: functional; details: HCT-15, 48 h; outline: as §1
# HOP-62 = experiment: Growth inhibition of human HOP62 cells after 48 hrs by sulforhodamine B assay; type: functional; details: HOP-62, 48 h; outline: as §1
# HL-60(TB) = experiment: Growth inhibition of human HL-60(TB) cells after 48 hrs by sulforhodamine B assay; type: functional; details: HL-60, 48 h
# Outline: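 NCI 60-cell-line screen protocol: cells exposed to compound at five 10-fold dilutions from 10^-4 to 10^-8 M for the last 48 h of a 72 h incubation. Sulforhodamine B protein assay estimated viability/growth. GI50 (50% growth inhibition) derived; where not reached or exceeded, reported as greater or less than the highest or lowest concentration tested.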
# Malme-3M = experiment: Growth inhibition of human MALME-3M cells after 48 hrs by sulforhodamine B assay; type: functional; outline: as §1
# MDA-MB-435 = experiment: Growth inhibition of human MDA-MB-435 cells after 48 hrs by sulforhodamine B assay; type: functional; details: MDA-MB-435, 48 h; outline: as §1
# CCRF-CEM = experiment: Growth inhibition of human CCRF-CEM cells after 48 hrs by sulforhodamine B assay; type: functional; outline: as §1
# UACC-257 = experiment: Growth inhibition of human UACC257 cells after 48 hrs by sulforhodamine B assay; type: functional; details: UACC-257, 48 h; outline: as §2
# OVCAR-5 = experiment: Growth inhibition of human OVCAR5 cells after 48 hrs by sulforhodamine B assay; type: functional; details: OVCAR-5, 48 h; outline: as §1
# SK-OV-3 = experiment: Growth inhibition of human SKOV3 cells after 48 hrs by sulforhodamine B assay; type: functional; details: SK-OV-3, 48 h; outline: as §1
# NCI-H322M = experiment: Growth inhibition of human NCI-H322M cells after 48 hrs by sulforhodamine B assay; type: functional; outline: as §1
# HT-29 = experiment: Growth inhibition of human HT-29 cells after 48 hrs by sulforhodamine B assay; type: functional; details: HT-29, 48 h; outline: as §1
# SF-268 = experiment: Growth inhibition of human SF268 cells after 48 hrs by sulforhodamine B assay; type: functional; details: SF-268, 48 h; outline: as §1
# COLO 205 = experiment: Growth inhibition of human COLO205 cells after 48 hrs by sulforhodamine B assay; type: functional; details: COLO 205, 48 h; outline: as §1
# SW-620 = experiment: Growth inhibition of human SW620 cells after 48 hrs by sulforhodamine B assay; type: functional; details: SW-620, 48 h; outline: as §2
# HCT-116 = experiment: Growth inhibition of human HCT116 cells after 48 hrs by sulforhodamine B assay; type: functional; details: HCT-116, 48 h; outline: as §1
# KM12 = experiment: Growth inhibition of human KM12 cells after 48 hrs by sulforhodamine B assay; type: functional; details: KM12, 48 h; outline: as §1
# SNB-19 = experiment: Growth inhibition of human SNB19 cells after 48 hrs by sulforhodamine B assay; type: functional; details: SNB-19, 48 h; outline: as §2
# SNB-75 = experiment: Growth inhibition of human SNB75 cells after 48 hrs by sulforhodamine B assay; type: functional; details: SNB-75, 48 h; outline: as §2
# MDA-MB-231 = experiment: Growth inhibition of human MDA-MB-231 cells after 48 hrs by sulforhodamine B assay; type: functional; details: MDA-MB-231, 48 h; outline: as §1
# LOX IMVI = experiment: Growth inhibition of human LOXIMVI cells after 48 hrs by sulforhodamine B assay; type: functional; outline: as §1
# HOP-92 = experiment: Growth inhibition of human HOP92 cells after 48 hrs by sulforhodamine B assay; type: functional; details: HOP-92, 48 h; outline: as §1
# M14 = experiment: Growth inhibition of human M14 cells after 48 hrs by sulforhodamine B assay; type: functional; details: M14, 48 h; outline: as §1
# MCF7 = experiment: Growth inhibition of human MCF7 cells after 48 hrs by sulforhodamine B assay; type: functional; details: MCF7, 48 h; outline: as §1
# U-251 = experiment: Growth inhibition of human U251 cells after 48 hrs by sulforhodamine B assay; type: functional; details: U-251, 48 h; outline: as §2
# MDA-N = experiment: Growth inhibition of human MDA-N cells after 48 hrs by sulforhodamine B assay; type: functional
# Outline: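 NCI screen panel. Five 10-fold concentrations from 10^-4 to 10^-8 M. Exposure for the last 48 h of a 72 h incubation. Growth estimated by sulforhodamine B protein assay. Where that level was not reached or was exceeded, the value is given as above or below the highest or lowest concentration tested.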
# NCI-H460 = experiment: Growth inhibition of human NCI-H460 cells after 48 hrs by sulforhodamine B assay; type: functional; details: NCI-H460, 48 h; outline: as §1
# EKVX = experiment: Growth inhibition of human EKVX cells after 48 hrs by sulforhodamine B assay; type: functional; outline: as §1
# UO-31 = experiment: Growth inhibition of human UO31 cells after 48 hrs by sulforhodamine B assay; type: functional; details: UO-31, 48 h; outline: as §2
Structure (SMILES),GI50 (PC-3),IC50 (MT4),GI50 (UACC-62),GI50 [1],GI50 (ACHN),GI50 (OVCAR-3),GI50 (OVCAR-4),GI50 (CAKI-1),GI50 (IGROV-1),GI50 (T47D),GI50 (MOLT-4),GI50 (SN12C),GI50 (HCT-15),GI50 (HOP-62),GI50 (HL-60(TB)),GI50 (Malme-3M),GI50 (MDA-MB-435),GI50 (CCRF-CEM),GI50 (UACC-257),GI50 (OVCAR-5),further results
O=C(c1ccc(Cl)cc1Cl)N1CCN(C(=O)c2ccc(Cl)cc2Cl)C1=S,22.7 µM,39 µM,17.3 µM,41 µM,21.3 µM,19.7 µM,25.8 µM,22.1 µM,21 µM,19.5 µM,20.5 µM,18.1 µM,22.1 µM,23.1 µM,16.6 µM,25.4 µM,16.4 µM,19.5 µM,28.2 µM,21.6 µM,GI50 (SK-OV-3): 22.8 µM; GI50 (NCI-H322M): 18.1 µM; GI50 (HT-29): 20.4 µM; GI50 (SF-268): 24.5 µM; GI50 (COLO 205): 21 µM; GI50 (SW-620): 28.2 µM; GI50 (HCT-116): 23.5 µM; GI50 (KM12): 15.3 µM; GI50 (SNB-19): 24.9 µM; GI50 (SNB-75): 22.3 µM; GI50 (MDA-MB-231): 19.1 µM; GI50 (LOX IMVI): 17.1 µM; GI50 (HOP-92): 7.8 µM; GI50 (M14): 16.3 µM; GI50 (MCF7): 18.3 µM; GI50 (U-251): 17.8 µM; GI50 (MDA-N): 20 µM; GI50 (NCI-H460): 35.4 µM; GI50 (EKVX): 20.5 µM
O=C(c1cc(Cl)cc(Cl)c1)N1CCN(C(=O)c2cc(Cl)cc(Cl)c2)C1=S,16.9 µM,13 µM,15.6 µM,21.4 µM,17.4 µM,10.2 µM,18 µM,9.7 µM,15.3 µM,6.5 µM,3.4 µM,9 µM,13.5 µM,14.3 µM,3.3 µM,9.8 µM,9 µM,3.3 µM,15.5 µM,22.9 µM,GI50 (UO-31): 2.3 µM; GI50 (SK-OV-3): 15.3 µM; GI50 (NCI-H322M): 16.8 µM; GI50 (HT-29): 22.2 µM; GI50 (SF-268): 14.1 µM; GI50 (COLO 205): 18.3 µM; GI50 (SW-620): 11.1 µM; GI50 (HCT-116): 16.9 µM; GI50 (KM12): 10.1 µM; GI50 (SNB-19): 19 µM; GI50 (SNB-75): 14.1 µM; GI50 (MDA-MB-231): 16.2 µM; GI50 (LOX IMVI): 3 µM; GI50 (HOP-92): 3.2 µM; GI50 (M14): 11.9 µM; GI50 (MCF7): 3.1 µM; GI50 (U-251): 12.9 µM; GI50 (MDA-N): 13 µM; GI50 (NCI-H460): 20.8 µM; GI50 (EKVX): 17.6 µM
COc1cc(C(=O)N2CCN(C=O)C2=S)cc(OC)c1OC,22.2 µM,13 µM,15.8 µM,27.6 µM,20.1 µM,16.9 µM,24.1 µM,13.6 µM,21.9 µM,20.7 µM,29.4 µM,20.2 µM,25.6 µM,20 µM,23.4 µM,24.3 µM,15.5 µM,18.3 µM,19.9 µM,48.5 µM,GI50 (UO-31): 0.07 µM; GI50 (SK-OV-3): 21.9 µM; GI50 (NCI-H322M): 24.8 µM; GI50 (HT-29): 26.7 µM; GI50 (SF-268): 21.4 µM; GI50 (COLO 205): 20.2 µM; GI50 (SW-620): 26.8 µM; GI50 (HCT-116): 35.6 µM; GI50 (KM12): 14.4 µM; GI50 (SNB-19): 28.5 µM; GI50 (SNB-75): 10.9 µM; GI50 (MDA-MB-231): 21.5 µM; GI50 (LOX IMVI): 16.4 µM; GI50 (HOP-92): 9.3 µM; GI50 (M14): 20.6 µM; GI50 (MCF7): 5.5 µM; GI50 (U-251): 16.4 µM; GI50 (MDA-N): 17.9 µM; GI50 (NCI-H460): 34 µM; GI50 (EKVX): 31.8 µM
